Experiments:
[1] = target: Metabotropic glutamate receptor 2 (Homo sapiens, UniProt Q14416)
[2] = target: Cytochrome P450 2C19 (Homo sapiens, UniProt P33261); assay: Inhibition of CYP2C19 (unknown origin); assay type: ADME
How it was run: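 Isoform-specific CYP450 inhibition, reported as IC50 in µM.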

Chain of Metabotropic glutamate receptor 2 (Q14416 whole entry): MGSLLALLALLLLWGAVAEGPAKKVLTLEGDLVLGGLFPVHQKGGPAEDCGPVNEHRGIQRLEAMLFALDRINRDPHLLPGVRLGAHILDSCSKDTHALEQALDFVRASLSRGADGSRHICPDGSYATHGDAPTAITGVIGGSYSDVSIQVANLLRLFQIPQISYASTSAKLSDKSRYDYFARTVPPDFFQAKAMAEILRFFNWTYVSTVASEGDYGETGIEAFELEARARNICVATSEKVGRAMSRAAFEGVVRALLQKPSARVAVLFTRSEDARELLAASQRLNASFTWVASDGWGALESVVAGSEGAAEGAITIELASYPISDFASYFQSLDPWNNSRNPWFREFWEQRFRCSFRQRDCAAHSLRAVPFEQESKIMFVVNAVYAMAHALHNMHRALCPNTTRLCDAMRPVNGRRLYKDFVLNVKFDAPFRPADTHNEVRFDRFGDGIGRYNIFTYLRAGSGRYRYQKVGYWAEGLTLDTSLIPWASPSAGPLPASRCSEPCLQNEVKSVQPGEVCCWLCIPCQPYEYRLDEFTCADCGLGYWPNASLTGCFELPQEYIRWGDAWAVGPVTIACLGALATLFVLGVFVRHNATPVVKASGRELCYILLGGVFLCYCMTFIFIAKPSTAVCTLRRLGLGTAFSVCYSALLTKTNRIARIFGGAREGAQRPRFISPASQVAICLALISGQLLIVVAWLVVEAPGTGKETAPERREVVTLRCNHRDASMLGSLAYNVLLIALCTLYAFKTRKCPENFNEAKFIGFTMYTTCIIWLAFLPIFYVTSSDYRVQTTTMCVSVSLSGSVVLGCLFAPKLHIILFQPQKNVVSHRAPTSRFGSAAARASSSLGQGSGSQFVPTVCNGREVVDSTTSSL
Chain of Cytochrome P450 2C19 (P33261 whole entry, canonical isoform): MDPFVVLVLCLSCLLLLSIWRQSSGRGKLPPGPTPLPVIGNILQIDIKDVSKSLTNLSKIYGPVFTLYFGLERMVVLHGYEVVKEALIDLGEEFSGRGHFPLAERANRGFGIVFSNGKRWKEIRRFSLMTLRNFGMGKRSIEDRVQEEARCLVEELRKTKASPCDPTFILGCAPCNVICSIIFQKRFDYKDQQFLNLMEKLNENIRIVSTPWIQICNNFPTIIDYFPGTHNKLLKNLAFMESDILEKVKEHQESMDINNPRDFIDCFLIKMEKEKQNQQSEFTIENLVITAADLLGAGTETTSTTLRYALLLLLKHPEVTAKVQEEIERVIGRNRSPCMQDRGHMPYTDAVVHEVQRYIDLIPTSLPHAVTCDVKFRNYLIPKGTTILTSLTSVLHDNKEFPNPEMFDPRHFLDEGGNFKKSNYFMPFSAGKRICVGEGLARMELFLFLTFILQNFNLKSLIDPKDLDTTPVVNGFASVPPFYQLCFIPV

SMILES	EC50 [1]	IC50 [2]
COc1ccccc1C1CCN(Cc2nc3ccccc3n2C)CC1	870 nM	
c1ccc(CCCCN2CCn3c(nc4ccccc43)C2)cc1	420 nM	
Fc1cc(Cl)ccc1CCCCN1CCn2c(nc3ccccc32)C1	540 nM	
Fc1cccc(CCN2CCn3c(nc4ccccc43)C2)c1	4700 nM	
Fc1ccc(CCCCN2CCn3c(nc4ccccc43)C2)c(F)c1	340 nM	
O=C1c2nc3ccccc3n2CCN1CCCCOc1ccc(F)cc1Br	50 nM	
Fc1cc(C(F)(F)F)ccc1CCCCN1CCn2c(nc3ccccc32)C1	970 nM	
c1ccc(CCCCCN2CCn3c(nc4ccccc43)C2)cc1	130 nM	
COc1ccc(CCCCN2CCn3c(nc4ccccc43)C2)cc1	2280 nM	
Fc1ccc(OCCCN2CCn3c(nc4ccccc43)C2)cc1Cl	170 nM	
Cc1ccc(CCN2CCn3c(nc4ccccc43)C2)cc1	2430 nM	
Fc1ccc(SCCCN2CCn3c(nc4ccccc43)C2)cc1F	90 nM	
Cc1ccccc1OCCCCN1CCn2c(nc3ccccc32)C1=O	90 nM	
COc1ccc(CCN2CCn3c(nc4ccccc43)C2)cc1	2740 nM	
Fc1ccc(SCCCN2CCn3c(nc4ccccc43)C2)c(F)c1	350 nM	
Fc1ccc(OCCCN2CCn3c(nc4ccccc43)C2)cc1F	540 nM	
O=C1c2nc3ccccc3n2CCN1CCCCOc1ccc(Cl)cc1	70 nM	
O=C1c2nc3ccccc3n2CCN1CCCCOc1ccc(OC(F)(F)F)cc1		> 10000 nM
O=C1c2nc3ccccc3n2CCN1CCCOc1ccc(Cl)c(Cl)c1	90 nM	
O=C1c2nc3ccccc3n2CCN1CCCCOc1ccc(F)cc1F	50 nM	
c1ccc(SCCCN2CCn3c(nc4ccccc43)C2)cc1	260 nM	
COc1ccc(CCCCN2CCn3c(nc4ccccc43)C2)c(F)c1	1210 nM	
Clc1ccc(SCCCN2CCn3c(nc4ccccc43)C2)cc1	550 nM	
N#Cc1ccc(CCCCN2CCn3c(nc4ccccc43)C2)cc1	2400 nM	
Fc1ccc(SCCCN2CCn3c(nc4ccccc43)C2)cc1	320 nM	
O=C1c2nc3ccccc3n2CCN1CCCCOc1ccc(C(F)(F)F)cc1	40 nM	
Clc1ccc(OCCCN2CCn3c(nc4ccccc43)C2)cc1Cl	70 nM	
Brc1ccc(SCCCN2CCn3c(nc4ccccc43)C2)cc1	270 nM	
Cn1c(CN2CCC(c3ccccc3F)CC2)nc2ccccc21	130 nM	

From ChEMBL document CHEMBL4715841, “Discovery of dihydropyrazino-benzimidazole derivatives as metabotropic glutamate receptor-2 (mGluR2) positive allosteric modulators (PAMs)” (Eur J Med Chem, 2020)
